Measured values from ChEMBL document CHEMBL4028905, “A Unique Approach to Design Potent and Selective Cyclic Adenosine Monophosphate Response Element Binding Protein, Binding Protein (CBP) Inhibitors” (J Med Chem, 2017).
The source made the active and inactive calls. No cut-off for these calls is given here.

Assays:
[1] = Intrinsic clearance in rat liver microsomes at 1 uM in presence of NADPH by LC-MS/MS analysis; format: ADME, microsome; details: read-out: CLH
[2] = Intrinsic clearance in mouse liver microsomes at 1 uM in presence of NADPH by LC-MS/MS analysis; format: ADME, microsome; details: read-out: CLH
[3] = biological target: Bromodomain-containing protein 4 (Homo sapiens, UniProt O60885); experiment: Inhibition of His tagged recombinant BRD4 bromodomain 1 (unknown origin) by TR-FRET assay
Procedure, shortened: (§1)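 Recombinant His-tagged bromodomains purified by Ni affinity, tag removed with thrombin, checked by mass spectrometry. Assay is TR-FRET competition against a biotinylated small-molecule ligand. Normalized inhibition vs concentration fit to 4-parameter Hill equation; […] for optimization.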

[4] = Intrinsic clearance in human liver microsomes at 1 uM in presence of NADPH by LC-MS/MS analysis; format: ADME, microsome; details: read-out: CLH
CREB-binding protein [5] = biological target: T1, CREB-binding protein (Homo sapiens, UniProt Q92793); experiment: Inhibition of His tagged recombinant CBP (unknown origin) by TR-FRET assay; procedure, shortened: as §1
Target sequence in this assay (Q92793 whole entry): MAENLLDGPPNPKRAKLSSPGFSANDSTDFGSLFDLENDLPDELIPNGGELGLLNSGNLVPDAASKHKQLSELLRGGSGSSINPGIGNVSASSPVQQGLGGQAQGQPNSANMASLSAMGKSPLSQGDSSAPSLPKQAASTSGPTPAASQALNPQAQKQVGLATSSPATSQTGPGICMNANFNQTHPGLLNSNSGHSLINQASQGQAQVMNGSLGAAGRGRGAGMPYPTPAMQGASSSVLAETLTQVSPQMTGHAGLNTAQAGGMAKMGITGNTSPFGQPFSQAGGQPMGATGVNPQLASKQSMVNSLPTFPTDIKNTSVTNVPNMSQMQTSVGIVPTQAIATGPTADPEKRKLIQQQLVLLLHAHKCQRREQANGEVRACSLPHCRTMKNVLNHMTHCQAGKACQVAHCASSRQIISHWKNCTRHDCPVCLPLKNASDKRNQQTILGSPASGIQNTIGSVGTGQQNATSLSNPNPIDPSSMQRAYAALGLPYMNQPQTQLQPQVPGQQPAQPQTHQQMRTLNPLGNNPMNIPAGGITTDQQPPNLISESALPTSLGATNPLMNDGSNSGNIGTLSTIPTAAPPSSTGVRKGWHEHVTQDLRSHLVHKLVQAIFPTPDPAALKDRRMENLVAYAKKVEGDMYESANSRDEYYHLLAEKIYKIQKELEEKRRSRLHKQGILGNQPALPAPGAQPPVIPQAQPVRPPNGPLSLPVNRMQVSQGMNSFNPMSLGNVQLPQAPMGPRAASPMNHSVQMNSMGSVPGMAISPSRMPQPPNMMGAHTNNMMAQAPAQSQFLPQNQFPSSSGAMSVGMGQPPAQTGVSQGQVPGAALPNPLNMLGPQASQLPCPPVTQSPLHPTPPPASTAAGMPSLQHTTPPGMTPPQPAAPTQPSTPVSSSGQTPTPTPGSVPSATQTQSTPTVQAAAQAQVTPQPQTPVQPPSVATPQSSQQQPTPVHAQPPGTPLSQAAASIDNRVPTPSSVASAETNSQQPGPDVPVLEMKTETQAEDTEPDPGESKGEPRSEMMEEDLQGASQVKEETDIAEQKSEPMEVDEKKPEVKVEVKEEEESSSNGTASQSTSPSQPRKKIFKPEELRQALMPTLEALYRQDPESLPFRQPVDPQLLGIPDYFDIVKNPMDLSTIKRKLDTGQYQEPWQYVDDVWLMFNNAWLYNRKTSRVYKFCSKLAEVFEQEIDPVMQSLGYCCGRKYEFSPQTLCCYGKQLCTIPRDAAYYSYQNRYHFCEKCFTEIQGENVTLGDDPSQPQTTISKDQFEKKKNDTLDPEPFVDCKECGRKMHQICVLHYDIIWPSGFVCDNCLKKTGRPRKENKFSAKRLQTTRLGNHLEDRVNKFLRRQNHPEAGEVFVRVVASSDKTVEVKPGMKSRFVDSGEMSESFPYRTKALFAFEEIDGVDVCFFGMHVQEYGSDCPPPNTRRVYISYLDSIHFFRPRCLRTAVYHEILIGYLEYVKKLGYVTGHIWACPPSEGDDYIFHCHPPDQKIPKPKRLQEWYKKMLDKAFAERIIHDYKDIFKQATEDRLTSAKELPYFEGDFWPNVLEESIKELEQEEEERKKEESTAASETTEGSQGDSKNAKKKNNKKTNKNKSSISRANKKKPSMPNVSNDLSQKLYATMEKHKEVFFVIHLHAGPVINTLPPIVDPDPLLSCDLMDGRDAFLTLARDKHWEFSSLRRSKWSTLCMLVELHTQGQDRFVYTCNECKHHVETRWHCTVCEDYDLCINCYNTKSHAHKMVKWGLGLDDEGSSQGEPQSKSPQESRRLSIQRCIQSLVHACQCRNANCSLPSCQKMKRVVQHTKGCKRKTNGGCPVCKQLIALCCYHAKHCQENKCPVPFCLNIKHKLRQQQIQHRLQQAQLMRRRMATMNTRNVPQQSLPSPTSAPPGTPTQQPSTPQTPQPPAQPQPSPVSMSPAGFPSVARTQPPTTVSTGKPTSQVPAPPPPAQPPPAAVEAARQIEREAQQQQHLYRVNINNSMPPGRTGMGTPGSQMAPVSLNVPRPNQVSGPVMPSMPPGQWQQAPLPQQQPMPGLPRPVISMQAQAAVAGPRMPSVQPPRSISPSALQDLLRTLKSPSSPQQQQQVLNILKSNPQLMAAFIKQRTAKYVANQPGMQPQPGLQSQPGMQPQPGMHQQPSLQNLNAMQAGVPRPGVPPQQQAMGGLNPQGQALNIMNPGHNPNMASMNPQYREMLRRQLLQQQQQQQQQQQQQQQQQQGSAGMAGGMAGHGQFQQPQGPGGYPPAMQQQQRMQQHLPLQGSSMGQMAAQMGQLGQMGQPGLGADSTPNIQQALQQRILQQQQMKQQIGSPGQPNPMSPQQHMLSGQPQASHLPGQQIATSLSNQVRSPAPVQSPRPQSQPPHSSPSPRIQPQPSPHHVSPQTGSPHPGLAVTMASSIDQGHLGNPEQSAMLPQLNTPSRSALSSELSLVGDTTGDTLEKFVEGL

CREB-binding protein [6] = biological target: T1, CREB-binding protein; experiment: Inhibition of His tagged recombinant CBP (unknown origin) at 50 uM by HTS assay
Procedure, shortened: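 HTS TR-FRET competition of biotinylated ligand binding to recombinant His-tagged CBP bromodomain (tag thrombin-cleaved after Ni affinity). Highest concentration tested 50 μM. IC50 from 4-parameter Hill fit of normalized inhibition, reported as geometric mean of 2–8 replicates.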
Target sequence in this assay (Q92793 2-2442 limits assumed): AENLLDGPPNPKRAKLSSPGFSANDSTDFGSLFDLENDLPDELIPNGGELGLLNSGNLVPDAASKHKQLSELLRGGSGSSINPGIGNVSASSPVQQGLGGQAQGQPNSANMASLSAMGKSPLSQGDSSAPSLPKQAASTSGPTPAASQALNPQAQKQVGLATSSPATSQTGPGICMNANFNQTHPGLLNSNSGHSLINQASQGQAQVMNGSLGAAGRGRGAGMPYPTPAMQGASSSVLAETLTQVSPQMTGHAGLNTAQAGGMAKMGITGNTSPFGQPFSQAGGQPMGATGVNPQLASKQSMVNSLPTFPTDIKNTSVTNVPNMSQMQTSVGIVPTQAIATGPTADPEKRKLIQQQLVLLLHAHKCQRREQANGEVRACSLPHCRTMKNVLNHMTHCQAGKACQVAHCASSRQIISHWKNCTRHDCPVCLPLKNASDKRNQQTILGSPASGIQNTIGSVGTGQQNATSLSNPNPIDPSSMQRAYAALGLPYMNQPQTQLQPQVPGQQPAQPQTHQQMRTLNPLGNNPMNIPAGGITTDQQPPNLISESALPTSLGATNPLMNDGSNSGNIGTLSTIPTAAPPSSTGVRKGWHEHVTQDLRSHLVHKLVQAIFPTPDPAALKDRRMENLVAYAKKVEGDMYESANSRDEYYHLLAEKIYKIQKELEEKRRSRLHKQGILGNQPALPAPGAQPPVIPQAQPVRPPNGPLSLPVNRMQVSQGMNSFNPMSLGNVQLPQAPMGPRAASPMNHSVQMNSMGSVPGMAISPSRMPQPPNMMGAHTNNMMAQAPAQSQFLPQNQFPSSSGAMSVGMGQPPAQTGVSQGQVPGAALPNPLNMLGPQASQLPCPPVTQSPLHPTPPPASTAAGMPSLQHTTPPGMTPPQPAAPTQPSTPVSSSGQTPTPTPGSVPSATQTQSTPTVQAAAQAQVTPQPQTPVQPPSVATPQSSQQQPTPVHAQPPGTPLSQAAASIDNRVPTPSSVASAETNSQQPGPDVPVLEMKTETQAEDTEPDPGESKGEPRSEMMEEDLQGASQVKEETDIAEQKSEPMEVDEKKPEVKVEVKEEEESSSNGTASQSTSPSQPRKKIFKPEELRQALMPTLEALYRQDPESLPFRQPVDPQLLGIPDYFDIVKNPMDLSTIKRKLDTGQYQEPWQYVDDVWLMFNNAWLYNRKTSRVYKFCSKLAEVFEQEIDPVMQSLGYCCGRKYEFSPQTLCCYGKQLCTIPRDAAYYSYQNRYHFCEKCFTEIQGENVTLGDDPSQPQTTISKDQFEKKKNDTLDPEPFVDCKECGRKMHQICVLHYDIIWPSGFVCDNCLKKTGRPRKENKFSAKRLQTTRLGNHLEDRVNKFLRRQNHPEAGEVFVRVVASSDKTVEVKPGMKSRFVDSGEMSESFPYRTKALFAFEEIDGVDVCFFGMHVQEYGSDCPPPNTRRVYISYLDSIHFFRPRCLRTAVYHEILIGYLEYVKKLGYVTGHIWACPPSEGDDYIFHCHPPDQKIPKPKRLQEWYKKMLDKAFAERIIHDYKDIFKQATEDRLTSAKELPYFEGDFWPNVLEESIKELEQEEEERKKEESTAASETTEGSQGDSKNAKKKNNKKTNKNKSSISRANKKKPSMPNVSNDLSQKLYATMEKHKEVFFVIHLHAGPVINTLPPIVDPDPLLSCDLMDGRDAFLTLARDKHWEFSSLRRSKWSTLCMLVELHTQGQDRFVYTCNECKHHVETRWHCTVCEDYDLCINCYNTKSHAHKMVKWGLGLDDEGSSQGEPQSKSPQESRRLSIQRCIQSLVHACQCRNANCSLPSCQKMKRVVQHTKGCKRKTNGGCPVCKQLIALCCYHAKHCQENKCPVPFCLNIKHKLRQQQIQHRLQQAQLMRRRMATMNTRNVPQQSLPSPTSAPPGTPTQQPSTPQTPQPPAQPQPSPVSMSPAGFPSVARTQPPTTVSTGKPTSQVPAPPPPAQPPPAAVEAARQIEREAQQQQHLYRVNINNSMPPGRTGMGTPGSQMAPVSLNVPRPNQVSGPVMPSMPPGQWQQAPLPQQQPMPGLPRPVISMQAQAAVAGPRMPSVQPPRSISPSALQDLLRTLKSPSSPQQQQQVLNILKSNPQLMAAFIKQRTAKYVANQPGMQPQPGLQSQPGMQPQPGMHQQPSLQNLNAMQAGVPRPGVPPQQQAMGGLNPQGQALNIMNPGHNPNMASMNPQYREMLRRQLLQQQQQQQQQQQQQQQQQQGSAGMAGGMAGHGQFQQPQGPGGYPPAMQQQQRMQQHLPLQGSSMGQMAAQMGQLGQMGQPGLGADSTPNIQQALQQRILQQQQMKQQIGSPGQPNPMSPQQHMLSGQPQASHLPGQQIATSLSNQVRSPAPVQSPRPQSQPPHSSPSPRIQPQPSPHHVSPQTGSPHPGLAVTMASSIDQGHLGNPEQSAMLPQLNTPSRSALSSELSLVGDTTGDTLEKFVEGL

Homo sapiens [7] = species: Homo sapiens; experiment: Selectivity ratio of IC50 for His tagged recombinant BRD4 bromodomain 1 (unknown origin) to IC50 for His tagged recombinant CBP (unknown origin)
[8] = biological target: CREB-binding protein/Histone acetyltransferase p300 (Homo sapiens, UniProt Q09472+Q92793); experiment: Inhibition of P300/CBP in human MV4-11 cells assessed as reduction in MYC expression after 4 hrs by luminescence based assay; format: cell-based
Procedure, shortened: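 MV-4-11 cells plated at 10,000 per well in RPMI1640 with 10% FBS and 2 mM L-glutamine. Compounds added in DMSO at a final 0.1% and incubated 4 h at 37 °C before MYC expression read-out; EC50 derived.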

Homo sapiens [9] = species: Homo sapiens; experiment: Selectivity ratio of IC50 for His tagged recombinant CBP (unknown origin) to IC50 for His tagged recombinant BRD4 bromodomain 1 (unknown origin)
[10] = biological target: T2, Bromodomain-containing protein 9 (Homo sapiens, UniProt Q9H8M2); experiment: Inhibition of His tagged recombinant BRD9 (unknown origin) by TR-FRET assay; procedure, shortened: as §1
T2 sequence (Q9H8M2 whole entry): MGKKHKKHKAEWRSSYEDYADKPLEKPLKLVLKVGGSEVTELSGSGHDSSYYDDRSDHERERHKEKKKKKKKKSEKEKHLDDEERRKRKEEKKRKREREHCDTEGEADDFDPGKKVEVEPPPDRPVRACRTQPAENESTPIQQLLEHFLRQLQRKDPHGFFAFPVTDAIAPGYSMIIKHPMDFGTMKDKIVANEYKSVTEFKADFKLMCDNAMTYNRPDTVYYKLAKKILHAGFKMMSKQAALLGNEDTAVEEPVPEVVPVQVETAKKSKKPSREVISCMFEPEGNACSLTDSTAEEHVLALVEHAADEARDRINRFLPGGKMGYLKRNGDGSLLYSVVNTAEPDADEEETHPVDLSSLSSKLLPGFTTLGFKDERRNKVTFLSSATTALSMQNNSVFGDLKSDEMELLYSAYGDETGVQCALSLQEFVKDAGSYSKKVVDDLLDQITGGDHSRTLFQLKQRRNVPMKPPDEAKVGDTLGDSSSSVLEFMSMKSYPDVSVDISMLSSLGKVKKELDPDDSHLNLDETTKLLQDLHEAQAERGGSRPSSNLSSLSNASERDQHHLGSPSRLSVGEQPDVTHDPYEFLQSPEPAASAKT

[11] = biological target: Chromatin remodeling regulator CECR2 (Homo sapiens, UniProt Q9BXF3); experiment: Inhibition of His tagged recombinant CECR2 (unknown origin) by TR-FRET assay; procedure, shortened: as §1

SMILES	IC50 [3]	IC50 (CREB-binding protein [5])	Ratio IC50 (Homo sapiens [7])	further results
Cn1c(=O)sc2cc(N)ccc21	> 100 µM	> 100 µM	–	inhibition (CREB-binding protein [6]): Active
CNC(=O)Nc1cc(OC)cc(N2CCCc3cc(-c4cnn(C)c4)c(C(F)F)cc32)n1	> 20 µM	–	> 170	–
CCC(=O)N1CCOc2c(cc(-c3ccc(OC)c(OC)c3)cc2OC[C@H]2CCCN(C)C2)C1	–	–	34	–
COC(=O)c1c[nH]c2ccccc12	> 100 µM	99 µM	> 1	inhibition (CREB-binding protein [6]): Active
CCC(=O)N1CCCc2cc(NS(=O)(=O)c3ccc(F)cc3C)ccc21	74 µM	3 µM	25	–
CC(=O)N1CCc2c(cc(-c3cccc(Cl)c3)c(=O)n2CC2CC2)C1	52 µM	0.54 µM	96	–
Cc1ccc(S(=O)(=O)Nc2ccc3c(c2)CCC(=O)N3C)s1	5.2 µM	23 µM	0.23	Ratio IC50 (Homo sapiens [9]): 4.4
COc1cccc2c1N(CCCNC(=O)c1cccc3c1N[C@H](C)C(=O)N3)CCC2	13 µM	–	22	–
CCOC(=O)c1cnc2ccc(C(=O)OC)cc2c1Nc1cccc(C(=O)O)c1	> 20 µM	0.23 µM	> 87	–
CNC(=O)c1cnn2c(C3CCCN3)ccnc12 (stereo not given)	> 84 µM	32 µM	> 2.6	–
C[C@@H]1CC(=O)Nc2cccc(-c3ccc4c(c3)c(-c3cnn(C)c3)nn4C)c2N1	–	–	370	–
CNC(=O)Nc1cc(OC)cc(NC(=O)NS(=O)(=O)c2cc(C)c(CCOC)s2)n1	> 20 µM	0.27 µM	> 74	–

The next lines start with results.

IC50 [3]	IC50 (CREB-binding protein [5])	Ratio IC50 (Homo sapiens [7])	SMILES	further results
18 µM	–	–	Cn1cc(-c2cc3c(cc2C(F)F)N(c2ccc4sc(=O)n(C)c4c2)CCC3)cn1	CLint scaled at 1 µM [1]: 39 mL/min/kg; CLint scaled at 1 µM [2]: 71 mL/min/kg; CLint scaled at 1 µM [4]: 17 mL/min/kg
4.1 µM	0.02 µM	210	Cn1cc(-c2cc3c(cc2C(F)F)N(c2ccc4c(c2)n(C)c(=O)n4C)CCC3)cn1	CLint scaled at 1 µM [1]: 38 mL/min/kg; CLint scaled at 1 µM [2]: 61 mL/min/kg; EC50 [8]: 1 µM; CLint scaled at 1 µM [4]: 16 mL/min/kg
> 20 µM	0.038 µM	> 530	CN1C(=O)CCc2ccc(N3CCCc4cc(-c5cnn(C)c5)c(C(F)F)cc43)cc21	–
1.1 µM	0.0036 µM	310	Cn1cc(-c2cc3c(cc2C(F)F)N(c2cc(N4CCOCC4)c4c(c2)n(C)c(=O)n4C)CCC3)cn1	CLint scaled at 1 µM [1]: 23 mL/min/kg; CLint scaled at 1 µM [2]: 48 mL/min/kg; EC50 [8]: 0.012 µM; CLint scaled at 1 µM [4]: 15 mL/min/kg
> 20 µM	1.4 µM	> 14	CNC(=O)c1cnn2ccc(N3CCCc4cc(-c5cnn(C)c5)c(C(F)F)cc43)nc12	–
> 20 µM	–	> 590	CNC(=O)c1ccc2nccc(N3CCCc4cc(-c5cnn(C)c5)c(C(F)F)cc43)c2c1	–
> 20 µM	–	–	C[C@H]1Nc2c(cccc2N2CCCc3cc(-c4cnn(C)c4)c(C(F)F)cc32)NC1=O	–
7.4 µM	0.013 µM	570	CNC(=O)N1CCOc2ccc(N3CCCc4cc(-c5cnn(C)c5)c(C(F)F)cc43)cc2C1	–
4.5 µM	0.0034 µM	1300	C[C@@H]1CC(=O)Nc2cccc(N3CCCc4cc(-c5cnn(C)c5)c(C(F)F)cc43)c2N1	IC50 [10]: > 20 µM; IC50 [11]: > 20 µM
6.9 µM	0.45 µM	> 15	CC(=O)N1CCCc2cc(N3CCCc4cc(-c5cnn(C)c5)c(C(F)F)cc43)ccc21	–
12 µM	0.0095 µM	1300	CNC(=O)c1c[nH]c2ccc(N3CCCc4cc(-c5cnn(C)c5)c(C(F)F)cc43)cc12	CLint scaled at 1 µM [1]: 20 mL/min/kg; CLint scaled at 1 µM [2]: 47 mL/min/kg; EC50 [8]: 2.2 µM; CLint scaled at 1 µM [4]: 13 mL/min/kg
> 20 µM	–	> 430	CC(=O)N1CCc2c(cc(N3CCCc4cc(-c5cnn(C)c5)c(C(F)F)cc43)c(=O)n2C)C1	–
3.9 µM	–	780	CNC(=O)c1c[nH]c2cnc(N3CCCc4cc(-c5cnn(C)c5)c(C(F)F)cc43)cc12	CLint scaled at 1 µM [1]: 17 mL/min/kg; CLint scaled at 1 µM [2]: 39 mL/min/kg; EC50 [8]: 0.36 µM; CLint scaled at 1 µM [4]: 6.9 mL/min/kg
